The values below come from ChEMBL document CHEMBL1138849, “5-substituted tetrazoles as bioisosteres of carboxylic acids. Bioisosterism and mechanistic studies on glutathione reductase inhibitors as antimalarials” (J Med Chem, 2004).

“And” between values parts separate entries of the source, which are not always exact repeats. Equal values may be shown once.

As usually defined, the IC50 is the concentration that gives 50% inhibition. For orientation: Ki means the equilibrium dissociation constant of an inhibitor or competing ligand from its target.

One test deals with Plasmodium falciparum. As to the kind of experiment: Inhibitory concentration against Plasmodium falciparum […]. Type of test: functional, organism-based. The settings on record: FcB1/Columbia.
Test [1] deals with T1, Glutathione reductase, mitochondrial (Homo sapiens, UniProt P00390).
T1 sequence (P00390 whole entry): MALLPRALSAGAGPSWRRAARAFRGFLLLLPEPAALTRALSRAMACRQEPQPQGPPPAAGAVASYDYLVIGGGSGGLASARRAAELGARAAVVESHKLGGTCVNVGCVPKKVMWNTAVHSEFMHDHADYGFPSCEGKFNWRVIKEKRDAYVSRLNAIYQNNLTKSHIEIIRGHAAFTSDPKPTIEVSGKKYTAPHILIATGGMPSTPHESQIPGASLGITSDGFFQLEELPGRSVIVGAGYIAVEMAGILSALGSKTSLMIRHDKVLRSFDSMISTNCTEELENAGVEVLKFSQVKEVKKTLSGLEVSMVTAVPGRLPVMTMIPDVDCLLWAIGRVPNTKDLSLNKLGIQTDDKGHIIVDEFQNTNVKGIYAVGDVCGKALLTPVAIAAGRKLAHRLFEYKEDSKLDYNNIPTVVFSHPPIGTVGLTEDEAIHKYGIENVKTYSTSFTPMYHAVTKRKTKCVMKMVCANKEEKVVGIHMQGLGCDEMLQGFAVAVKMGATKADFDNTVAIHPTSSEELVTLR
Briefly: Inhibitory concentration against human glutathione reductase (In presence of NADPH).

Test [2] addresses T1, Glutathione reductase, mitochondrial. As to the kind of experiment: Inhibitory concentration against human glutathione reductase (In presence of glutathione disulfide).
For test [3] the target is unchanged. As to the kind of experiment: Inhibitory concentration against human glutathione reductase. Put shortly:
(§1)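 Recombinant GR (human or P. falciparum) in 100 mM potassium phosphate pH 7.0, 200 mM KCl, 100 μM NADPH, 1 mM GSSG, with 1% final DMSO. Started with 8 milliunits of enzyme. Initial rates of NADPH oxidation read at 340 nm. […] A second set of standard assays used 200 μM GSSG.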

In the next test the target is Glutathione reductase (Plasmodium falciparum 3D7, UniProt O15770). Briefly: Inhibitory concentration against Plasmodium falciparum glutathione reductase. The essentials: as §1
The target in test [4] is Glutathione reductase (Plasmodium falciparum) (UniProt Q94655). As to the kind of experiment: Inhibitory concentration against Plasmodium falciparum glutathione reductase.
In test [5] the target is T1, Glutathione reductase, mitochondrial. As to the kind of experiment: Inhibitory concentration against human glutathione reductase in the presence of 200 uM exogenous NADP.
Test [6] has the same target. As to the kind of experiment: Inhibitory concentration against human glutathione reductase in the absence of glucose-6-phosphate dehydrogenase (G6PDH). The essentials: as §1

Glutathione reductase, sequence (O15770 whole entry): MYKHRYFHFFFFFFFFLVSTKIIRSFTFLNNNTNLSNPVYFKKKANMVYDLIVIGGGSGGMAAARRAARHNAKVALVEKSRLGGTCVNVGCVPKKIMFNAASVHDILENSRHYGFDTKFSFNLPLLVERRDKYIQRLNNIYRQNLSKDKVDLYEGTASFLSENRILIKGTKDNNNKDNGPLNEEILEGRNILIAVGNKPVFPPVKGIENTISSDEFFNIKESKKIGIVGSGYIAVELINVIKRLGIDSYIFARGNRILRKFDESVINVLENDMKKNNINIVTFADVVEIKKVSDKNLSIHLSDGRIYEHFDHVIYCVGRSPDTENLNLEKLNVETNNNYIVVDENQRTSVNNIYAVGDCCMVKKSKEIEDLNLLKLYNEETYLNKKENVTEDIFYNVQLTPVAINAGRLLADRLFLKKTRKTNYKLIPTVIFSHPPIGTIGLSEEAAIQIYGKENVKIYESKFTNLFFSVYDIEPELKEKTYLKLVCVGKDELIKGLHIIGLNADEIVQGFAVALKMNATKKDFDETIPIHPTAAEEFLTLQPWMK
Glutathione reductase (Plasmodium falciparum), sequence (Q94655 whole entry, looked up): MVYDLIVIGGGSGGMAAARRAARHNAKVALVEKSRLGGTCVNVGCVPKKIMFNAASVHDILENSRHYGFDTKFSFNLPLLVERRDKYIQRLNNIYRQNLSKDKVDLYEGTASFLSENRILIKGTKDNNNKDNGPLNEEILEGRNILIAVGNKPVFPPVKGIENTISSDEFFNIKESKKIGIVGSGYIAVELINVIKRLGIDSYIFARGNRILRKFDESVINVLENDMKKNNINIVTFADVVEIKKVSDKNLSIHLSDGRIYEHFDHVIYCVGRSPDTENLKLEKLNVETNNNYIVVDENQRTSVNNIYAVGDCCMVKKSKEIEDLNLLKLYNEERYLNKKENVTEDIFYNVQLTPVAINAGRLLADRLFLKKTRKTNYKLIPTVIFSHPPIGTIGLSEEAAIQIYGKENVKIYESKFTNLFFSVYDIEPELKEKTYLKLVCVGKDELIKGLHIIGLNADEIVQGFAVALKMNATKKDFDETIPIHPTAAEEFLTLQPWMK

Compound `CC1=C(CCCCCc2nnnn2CCC#N)C(=O)c2ccccc2C1=O` had an IC50 in the test on Plasmodium falciparum of 1.1 µM.
In the case of `CC1=CC(=O)c2ccccc2C1=O` [MENADIONE], the figures for the Ki in test [1] and in test [2] were 16.1 µM and 12.1 µM, respectively.
Consider `CC1=C(CCCCC(=O)NCCC#N)C(=O)c2ccccc2C1=O`, for which the IC50 in the test on Plasmodium falciparum stood at 1.5 µM; in test [3], 22.7 µM; on Glutathione reductase it was 57 µM.
Regarding `CN(C)c1ccc2nc3ccc(=[N+](C)C)cc-3sc2c1` [METHYLENE BLUE ANHYDROUS], the IC50 in test [3] stood at 16 µM; against Glutathione reductase it was 6.4 µM.
As for `CC1=C(CCCCc2nnnn2CCC#N)C(=O)c2ccccc2C1=O`, the IC50 in the test on Plasmodium falciparum amounted to 1.4 µM; in test [3] it was 27 µM; against Glutathione reductase, 10.8 µM.
Turning to `CC1=C(CCCCC(=O)O)C(=O)c2ccccc2C1=O`, in the test with Plasmodium falciparum, the midpoint of inhibition, the IC50, lay at 4 µM.
In turn, `CC1=C(CCCc2nnnn2CCC#N)C(=O)c2ccccc2C1=O` returned an IC50 in the test with Plasmodium falciparum of 0.9 µM.
Take `CC1=C(CCCCCC(=O)OCCN(C)C)C(=O)c2ccccc2C1=O`: the IC50 with Plasmodium falciparum is 12.6 µM.
In the test with Plasmodium falciparum, `CC1=C(CCCC(=O)NCCC#N)C(=O)c2ccccc2C1=O` displayed an IC50 of 1.8 µM.
Take `CC1=C(CCCCCC(=O)O)C(=O)c2ccccc2C1=O`: the IC50 was 3.5 µM with Plasmodium falciparum; 3.2 µM in test [3]; 2.7 µM in test [5]; 2.7 µM and 1.8 µM in test [6]; 4.5 µM against Glutathione reductase. Besides, the inhibition constant (Ki) was found to be 3.7 µM in test [4] and 3.6 µM at Glutathione reductase.
For `CC1=C(CCCCCC(=O)NCCC#N)C(=O)c2ccccc2C1=O`, half-maximal inhibition with Plasmodium falciparum (IC50) was put at 1 µM.
